According to article PMC12065821 (Scientific Reports, 2025):
Where a SMILES comes first, the peptide text is derived from it. Bridges are numbered along the chain shown (N, C = ends). [ ]: non-standard residue; d: D form. The star is where a group is joined. Heptanoyl(6-Me) = CC(C)CCCCC(=O)*; Dab = NCC[C@H](N)C(=O)O

Assays:
[1] = cited from earlier work
[2] = cited from earlier work; remark: listed apart in the source
[3] = Kidney PK of CMS/CMS-E2 and formed colistin/colistin B; assay type: in vivo, rats; settings: for Kp: kidney (cortex) / plasma, colistin/colistin B; for Tmax formed colistin/colistin B in kidneys / Cmax formed colistin/colistin B in kidneys: rat kidney cortex, LC-MS/MS; for Tmax formed colistin/colistin B in kidneys: NCA; for Cmax formed colistin/colistin B in kidneys: mean ± SD
In short: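 Male Sprague-Dawley rats (300 ± 15 g) got one i.p. dose in saline. At each sampling time rats were anaesthetised with tiletamine-zolazepam (40 mg/kg) and killed, and the left kidney was frozen at −70 °C. Kidney cortex was homogenised in saline (1:10 m/v, 1% BSA). Samples went through WCX solid-phase extraction with polymyxin B1 internal standard, then LC-MS/MS. Prodrug was calculated as total (after […] sulfuric acid hydrolysis) minus free colistin/colistin B. Parameters came from non-compartmental analysis.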

[4] = Plasma PK of CMS/CMS-E2 and formed colistin/colistin B; assay type: in vivo, rats; settings: rat plasma, LC-MS/MS, NCA, mean ± SD
In short: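 Male Sprague-Dawley rats were dosed once i.p. in saline, and serial jugular-vein blood was taken before and after dosing. Blood was heparinised (1%), spun at 4,982 × g for 10 min at 4 °C, and plasma stored at −70 °C. Plasma (40 µL) went through WCX solid-phase extraction with polymyxin B1 internal standard, then LC-MS/MS. Prodrug was total (acid-hydrolysed) minus free analyte. […] Values are mean ± SD, compared by Wilcoxon rank sum.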

[5] = PK-TD model, PK component; assay type: in vivo; settings: rats, single i.p. CMS-E2 40 mg/kg CBA, one-compartment PK-TD model, mean ± SD
In short: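 Plasma prodrug and formed colistin/colistin B concentrations after i.p. dosing were fitted by a compartmental model. The final model used one compartment each for prodrug and formed drug, a conversion rate constant, and linear first-order total clearance from both. Fit was judged by R², AIC, BIC and visual inspection. Estimates are mean ± SD.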

rats = test: Regression of kidney colistin/colistin B concentrations against CR, BUN, SQS; assay type: in vivo; settings: 95% CI
[6] = single i.p. CMS or CMS-E2 20 mg/kg CBA
[7] = single i.p. CMS-E2 40 mg/kg CBA

Kp ([3]; male, Sprague-Dawley, rat, ip, 20 mg/kg CBA, Kidney/plasma ratio of AUC0-inf, rats, single i.p. CMS or CMS-E2 20 mg/kg CBA): 19.7 | Kp ([3]; male, Sprague-Dawley, rat, ip, 40 mg/kg CBA, Kidney/plasma ratio of AUC0-inf, rats, single i.p. CMS-E2 40 mg/kg CBA): 39.6 | Kp ([3]; male, Sprague-Dawley, rat, ip, 40 mg/kg CBA, Kidney/plasma ratio of Cmax, rats, single i.p. CMS-E2 40 mg/kg CBA): 20.1 | tissue level at time at 8 h ([3]; male, Sprague-Dawley, rat, kidney cortex, ip, 20 mg/kg CBA, SD): 4860 ± 2360 ng/g | tissue level at time at 24 h ([3]; male, Sprague-Dawley, rat, kidney cortex, ip, 40 mg/kg CBA, SD): 11500 ± 1740 ng/g | Tmax formed colistin/colistin B in kidneys [3, 6]: 4 h | Cmax formed colistin/colistin B in kidneys ([3]; single i.p. CMS or CMS-E2 20 mg/kg CBA, SD): 17.6 ± 6.79 µg/g | Tmax formed colistin/colistin B in kidneys [3, 7]: 10 h | Cmax formed colistin/colistin B in kidneys ([3]; single i.p. CMS-E2 40 mg/kg CBA, SD): 148 ± 32.8 µg/g | Kidney/plasma ratio of Cmax, colistin/colistin B ([3]; rats, single i.p. CMS or CMS-E2 20 mg/kg CBA): 15.4 | AUC0-inf formed colistin/colistin B in plasma [4, 6]: 4140 ± 1260 ng·h/mL | Cmax formed colistin/colistin B in plasma [4, 6]: 1140 ± 217 ng/mL | Tmax formed colistin/colistin B in plasma [4, 6]: 1.67 ± 0.471 h | t1/2 formed colistin/colistin B in plasma [4, 6]: 1.22 ± 0.313 h | AUC0-inf formed colistin/colistin B in plasma [4, 7]: 35500 ± 23900 ng·h/mL | Cmax formed colistin/colistin B in plasma [4, 7]: 7080 ± 2770 ng/mL | Tmax formed colistin/colistin B in plasma [4, 7]: 4.71 ± 0.881 h | t1/2 formed colistin/colistin B in plasma [4, 7]: 2.13 ± 0.827 h | CLcolistin/colistin B (total body clearance) [5]: 1.89 ± 0.809 mL/min/kg | regression coefficient between kidney concentration and SQS (rats; ordered logistic regression): 0.03 | regression coefficient between kidney concentration and contemporaneous BUN (rats; simple linear regression): 0.08 | regression coefficient between kidney concentration and contemporaneous CR (rats; simple linear regression): 1.58
Structure (SMILES): CC(C)CCCCC(=O)N[C@@H](CCN)C(=O)N[C@H](C(=O)N[C@@H](CCN)C(=O)N[C@H]1CCNC(=O)[C@H]([C@@H](C)O)NC(=O)[C@H](CCN)NC(=O)[C@H](CCN)NC(=O)[C@H](CC(C)C)NC(=O)[C@@H](CC(C)C)NC(=O)[C@H](CCN)NC1=O)[C@@H](C)O [colistin B] ({Heptanoyl(6-Me)}-[Dab]T[Dab][Dab][Dab][dL]L[Dab][Dab]T; lactam 4-C)
clearance after the colistin sulfate [1]: 5.2 ± 0.4 mL/min/kg | clearance relative to colistin [1]: almost half | clearance when administered as a single component [1]: 3.05 ± 0.62 mL/min/kg | plasma protein binding [2]: 41.7 ± 12.4%
